The text below walks through data of ChEMBL document CHEMBL4334433, “BIM-46174 fragments as potential ligands of G proteins” (Medchemcomm, 2019).

The structures appear in SMILES notation. Calls of active or inactive are those of the source. The rule behind the calls is not given here.

What all share (type): cell-based
Series [1] deals with T1, Guanine nucleotide-binding protein G(q) subunit alpha (Homo sapiens) (UniProt P50148).
T1 sequence (whole entry): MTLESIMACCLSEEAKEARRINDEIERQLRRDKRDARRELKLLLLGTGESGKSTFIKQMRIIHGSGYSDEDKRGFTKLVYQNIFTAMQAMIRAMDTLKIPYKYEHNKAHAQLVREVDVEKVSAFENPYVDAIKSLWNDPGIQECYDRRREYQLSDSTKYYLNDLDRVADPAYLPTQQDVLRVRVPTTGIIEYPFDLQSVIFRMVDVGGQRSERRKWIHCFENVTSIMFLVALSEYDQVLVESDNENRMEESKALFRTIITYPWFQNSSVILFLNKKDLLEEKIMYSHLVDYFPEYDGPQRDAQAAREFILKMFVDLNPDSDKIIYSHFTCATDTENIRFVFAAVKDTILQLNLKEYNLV
Briefly: Inhibition of Galpha-q in human HEK293 cells assessed as reduction in CCh-induced IP1 accumulation at 100 uM preincubated for 2 hrs followed by CCh stimulation and measured after 35 mins by time resolved fluorescence assay. Put shortly:
(§1)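 HEK293 wt cells were grown in DMEM with 10% FBS and penicillin/streptomycin at 37 °C and 5% CO2. Cells were plated at 60,000 per well and pre-incubated 15 min at 37 °C. Compound was added in stimulation buffer for 2 h at 37 °C, followed by buffer containing 100 µM carbachol (concentration in the added buffer) for 35 min. IP1 was read by HTRF (620/665 nm ratio).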

The subject of another series is HEK293. Briefly: Cytotoxicity against human HEK293 cells assessed as reduction in cell viability at 100 uM incubated for 22 hrs by CellTiter-BlueTM cell viability assay. The conditions noted are these: hek293, 22 h. Put shortly:
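HEK293 cells were seeded at 25,000 per well on poly-D-lysine and grown overnight, then exposed to compound for 22 h. CellTiter-Blue reagent was added for a further 2 h, and resorufin fluorescence was read at excitation 560 nm and emission 590 nm.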
On the technique in general: The colour change of resazurin is a common sign of viable cells or microbes.

In series [2] the target is T1, Guanine nucleotide-binding protein G(q) subunit alpha (Homo sapiens). Briefly: Inhibition of Galpha-q in human HEK293 cells harbouring PL3alpha mutant assessed as reduction in CCh-induced IP1 accumulation preincubated for 2 hrs followed by CCh stimulation and measured after 35 mins by time resolved fluorescence assay.
The target is the same in series [3]. Briefly: Inhibition of Galpha-q in human HEK293 cells assessed as reduction in CCh-induced IP1 accumulation preincubated for 2 hrs followed by CCh stimulation and measured after 35 mins by time resolved fluorescence assay. Put shortly:
as §1

As to `N[C@@H](CS)C(=O)N1CCNC(=O)[C@@H]1CC1CCCCC1`, the inhibition entry in series [1] is “inactive”. Further, the Activity entry in the series on HEK293 was “Non-Toxic”.

As to `O=C1CCn2cc(-c3ccccc3)nc2CN1`, the inhibition result in series [1] was “inactive”. Moreover, the Activity entry with HEK293 is reported as “Non-Toxic”. Further, the inhibition result in series [2] is “Active”. Besides, in series [3], the inhibition result is “Dose-dependent effect”.

In the case of `O=C1CCn2cc(-c3ccccc3)nc2[C@H](CC2CCCCC2)N1`, the inhibition entry in series [1] was “inactive”. In addition, the Activity result in the series on HEK293 is “Non-Toxic”.

For `O=C1Cn2cc(-c3ccccc3)nc2[C@H](CC2CCCCC2)CN1`, in series [1], the inhibition entry was “inactive”. In addition, in the series on HEK293, the Activity result was “Non-Toxic”.

Turning to `O=C1Cn2cc(-c3ccccc3)nc2CCN1`, the inhibition entry in series [1] is “inactive”. The Activity result with HEK293 is “Non-Toxic”.

As for `N[C@@H](CS)C(=O)N1CCn2cc(-c3ccccc3)nc2[C@@H]1CC1CCCCC1`, the inhibition entry in series [1] was “Active”. For the same compound, the Activity result in the series with HEK293 is on record as “Toxic”.

For `O=C1Cn2cc(-c3ccccc3)nc2CN1`, the inhibition entry in series [1] was “inactive”. For the same compound, the Activity entry in the series with HEK293 is listed as “Non-Toxic”. In addition, the inhibition entry in series [2] was “Active”. Further, the inhibition entry in series [3] is “Dose-dependent effect”.

For the compound `O=C1Cn2cc(-c3ccccc3)nc2[C@H](CC2CCCCC2)N1`, in series [1], the inhibition entry was “inactive”. For the same compound, in the series on HEK293, the Activity entry is “Non-Toxic”.

In the case of `N[C@@H](CS)C(=O)N1CCNC(=O)C1`, the inhibition entry in series [1] is “inactive”. In the series on HEK293, the Activity result is given as “Non-Toxic”.
